The source made the active and inactive calls. No cut-off for these calls is given here.
Key:
[1] = molecular target: Cyclin-dependent kinase 9 (Homo sapiens) (UniProt P50750); assay: Inhibition of CDK9 in human THP-1 cells assessed as downregulation of RPL31 mRNA expression by RT-qPCR analysis; format: cell-based
[2] = molecular target: Cyclin-dependent kinase 9 (Homo sapiens) (UniProt P50750); assay: Inhibition of CDK9 in human HeLa cells assessed as upregulation of RNAPII expression at 10 uM incubated for 1 hr by chromatin immunoprecipitation assay; format: cell-based
[3] = molecular target: Cyclin-dependent kinase 9 (Mus musculus) (UniProt Q99J95); assay: Inhibition of CDK9 in mouse Embryonic stem cell assessed as downregulation of Serine 2 phosphorylation by measuring fold decrease at 10 uM incubated for 90 mins by Western blotting analysis; format: cell-based
Procedure, shortened: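 Mouse embryonic stem cells treated with 10 μM inhibitor or DMSO for 90 or 180 min; whole-cell Western blot for RNAPII CTD Ser2-P. Band signals quantified densitometrically and normalised to total RNAPII.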

[4] = Inhibition of CDK2/Cyclin A (unknown origin) using ULight MBP peptide as substrate in presence of ATP incubated for 1 hr by FRET based LANCE Ultra KinaSelect screen assay; set-up: species or system Homo sapiens
Procedure, shortened: (§1)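 Time-resolved FRET kinase assay with purified CDK-cyclin pairs. ULight MBP peptide substrate was 50 nM final. Buffer was 50 mM HEPES-KOH pH 7.5, 10 mM MgCl2, 1 mM EGTA and 2 mM DTT, with ATP at each kinase's KM (CDK2-cyclin A 3 μM). Reactions ran 1 h at room temperature, then 2 nM Eu-labelled anti-phospho antibody was added for detection. IC50 given as mean ± SD.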

[5] = molecular target: Cyclin-dependent kinase 9 (Homo sapiens) (UniProt P50750); assay: Inhibition of CDK9 in human A549 cells assessed as downregulation of RPL3 mRNA expression at 2 to 6 uM incubated for 90 mins by RT-qPCR analysis relative to control; format: cell-based; details: dose 2-6 µM
[6] = tested on: Leukemia cell; assay: Induction of apoptosis in human Acute myeloid leukemic cell at > 2 uM incubated for 24 hrs by Annexin V-FITC/PI staining based flow cytometric analysis; format: functional
Procedure, shortened: (§2)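 Cells grown at 37°C, 5% CO2 (A549, HeLa, MCF7 in DMEM high glucose; HCT116 in McCoy's 5A; THP1 and primary AML M4 apheresis blasts in RPMI1640), exposed to inhibitor or DMSO for 24 h. Apoptotic fraction by flow cytometry after annexin V-fluorescein/propidium iodide double staining. Means ± SD of three biological replicates; AML blasts from one patient, three technical replicates. Student's t-test versus DMSO/untreated.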

[7] = molecular target: Cyclin-dependent kinase 9 (Mus musculus) (UniProt Q99J95); assay: Inhibition of CDK9 in mouse Embryonic stem cell assessed as downregulation of MYC mRNA expression at 2.5 to 40 uM incubated for 90 mins by RT-qPCR analysis relative to control; format: cell-based; details: dose 2.5-40 µM
[8] = molecular target: CDK6/cyclin D3 (Homo sapiens, UniProt Q00534); assay: Inhibition of CDK6/Cyclin D3 (unknown origin) using ULight MBP peptide as substrate in presence of ATP incubated for 1 hr by FRET based LANCE Ultra KinaSelect screen assay; format: protein-complex assay; procedure, shortened: as §1
[9] = molecular target: Cyclin-dependent kinase 9 (Homo sapiens) (UniProt P50750); assay: Inhibition of CDK9 in human HeLa cells assessed as upregulation of serine 2 phosphorylation at 10 uM incubated for 1 hr by chromatin immunoprecipitation assay; format: cell-based
[10] = Displacement of kinase tracer 236 from CDK2/Cyclin A (unknown origin) assessed as dissociation constant incubated for 1 hr by LanthScreen Eu kinase binding assay; set-up: species or system Homo sapiens
[11] = molecular target: Cyclin-dependent kinase 9 (Homo sapiens) (UniProt P50750); assay: Inhibition of CDK9 in human A549 cells assessed as downregulation of MYC mRNA expression at 2 to 6 uM incubated for 90 mins by RT-qPCR analysis relative to control; format: cell-based; details: dose 2-6 µM
[12] = tested on: MCF7; assay: Induction of apoptosis in human MCF7 cells at 10 uM incubated for 24 hrs by Annexin V-FITC/PI staining based flow cytometric analysis; format: functional, cell-based; procedure, shortened: as §2
[13] = molecular target: Cyclin-dependent kinase 9 (Homo sapiens) (UniProt P50750); assay: Inhibition of CDK9 in human A549 cells assessed as downregulation of GAPDH mRNA expression at 1 to 10 uM incubated for 90 mins by RT-qPCR analysis relative to control; format: cell-based; details: dose 1-10 µM
[14] = tested on: p53HCT116; assay: Induction of apoptosis in human p53HCT116 cells at 10 uM incubated for 24 hrs by Annexin V-FITC/PI staining based flow cytometric analysis; format: functional, cell-based; procedure, shortened: as §2
[15] = molecular target: Cyclin-dependent kinase 9 (Homo sapiens) (UniProt P50750); assay: Inhibition of CDK9 in human MCF7 cells assessed as upregulation of p53 protein at 10 uM incubated for 4 hrs by Western blotting analysis; format: cell-based
[16] = molecular target: Cyclin-dependent kinase 9 (Homo sapiens) (UniProt P50750); assay: Inhibition of CDK9 in human A549 cells assessed as downregulation of PLK2 mRNA expression at 1 to 10 uM incubated for 90 mins by RT-qPCR analysis relative to control; format: cell-based; details: dose 1-10 µM
[17] = molecular target: Cyclin-dependent kinase 9 (Homo sapiens) (UniProt P50750); assay: Inhibition of CDK9 in human HeLa cells assessed as downregulation of Serine 2 phosphorylation by measuring fold decrease at 10 uM incubated for 60 mins by Western blotting analysis; format: cell-based
[18] = Transcription level in human HeLa cells nuclear extract fused with Gal4-VP16 at 10 uM in presence of ATP by phosphorimaging analysis relative to control
[19] = tested on: THP-1; assay: Induction of apoptosis in human THP-1 cells at > 2 uM incubated for 24 hrs by Annexin V-FITC/PI staining based flow cytometric analysis; format: functional, cell-based; procedure, shortened: as §2
[20] = molecular target: Cyclin-dependent kinase 9 (Homo sapiens) (UniProt P50750); assay: Inhibition of CDK9 in human HeLa cells assessed as upregulation of serine 5 phosphorylation at 10 uM incubated for 1 hr by chromatin immunoprecipitation assay; format: cell-based
[21] = molecular target: Cyclin-dependent kinase 9 (Homo sapiens) (UniProt P50750); assay: Inhibition of CDK9 in human HeLa cells assessed as downregulation of Serine 7 phosphorylation at 10 uM incubated for 60 mins by Western blotting analysis; format: cell-based
[22] = molecular target: Calcium/calmodulin-dependent protein kinase type IV (Homo sapiens, UniProt Q16566); assay: Inhibition of CAMK4 (unknown origin) incubated for 120 mins in presence of 33P-ATP by radiometric kinase assay
[23] = molecular target: Cyclin-dependent kinase 9 (Homo sapiens) (UniProt P50750); assay: Inhibition of CDK9 in human HeLa cells assessed as downregulation of Serine 5 phosphorylation at 10 uM incubated for 60 mins by Western blotting analysis; format: cell-based
[24] = tested on: HEK-293T; assay: Inhibition of transcription in human HEK293T cells nuclear extract fused with Gal4-VP16 at 10 uM in presence of ATP and KCL by phosphorimaging analysis; format: functional, subcellular; details: Nucleus
Procedure, shortened: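 In vitro transcription from the adenovirus core promoter (Gal-ML, 380 bp G-free cassette), soluble or bead-immobilised template, using HEK293T nuclear extract supplemented with recombinant Gal4-VP16. ATP 60 μM (low), 100 μM, or 500 μM (high); magnesium varied in one series. Transcripts quantified by phosphorimaging.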

[25] = Selectivity ratio of IC50 for inhibition of CDK9/Cyclin T1 (unknown origin) to IC50 for inhibition of CDK6/Cyclin D3 (unknown origin)
[26] = molecular target: Tyrosine-protein kinase ABL2 (Homo sapiens, UniProt P42684); assay: Inhibition of ABL2 (unknown origin) incubated for 120 mins in presence of 33P-ATP by radiometric kinase assay
Procedure, shortened: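 Radiometric panel assay, 10-dose mode: serial dilutions from […], in duplicate, at 1 μM ATP. Incubated 120 min at room temperature, then spotted on P81 paper, acid-washed and counted. Values are means.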

Chain of Cyclin-dependent kinase 9 (Homo sapiens) (P50750 whole entry): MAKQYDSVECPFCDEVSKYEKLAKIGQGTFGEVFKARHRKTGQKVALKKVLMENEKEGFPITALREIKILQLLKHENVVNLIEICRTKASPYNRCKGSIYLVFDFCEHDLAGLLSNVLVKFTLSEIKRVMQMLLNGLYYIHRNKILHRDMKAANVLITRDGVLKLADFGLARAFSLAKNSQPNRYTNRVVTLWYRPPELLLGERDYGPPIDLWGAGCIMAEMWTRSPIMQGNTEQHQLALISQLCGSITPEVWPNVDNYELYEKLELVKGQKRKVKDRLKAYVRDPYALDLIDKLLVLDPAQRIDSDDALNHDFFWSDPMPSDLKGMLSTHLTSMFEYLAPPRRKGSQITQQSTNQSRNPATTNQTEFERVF
Chain of Cyclin-dependent kinase 9 (Mus musculus) (Q99J95 whole entry): as the sequence (P50750 whole entry) above, with S17T, R37K, K40Q, N258K, Y262F counted along it
Chain of Calcium/calmodulin-dependent protein kinase type IV (Q16566 whole entry): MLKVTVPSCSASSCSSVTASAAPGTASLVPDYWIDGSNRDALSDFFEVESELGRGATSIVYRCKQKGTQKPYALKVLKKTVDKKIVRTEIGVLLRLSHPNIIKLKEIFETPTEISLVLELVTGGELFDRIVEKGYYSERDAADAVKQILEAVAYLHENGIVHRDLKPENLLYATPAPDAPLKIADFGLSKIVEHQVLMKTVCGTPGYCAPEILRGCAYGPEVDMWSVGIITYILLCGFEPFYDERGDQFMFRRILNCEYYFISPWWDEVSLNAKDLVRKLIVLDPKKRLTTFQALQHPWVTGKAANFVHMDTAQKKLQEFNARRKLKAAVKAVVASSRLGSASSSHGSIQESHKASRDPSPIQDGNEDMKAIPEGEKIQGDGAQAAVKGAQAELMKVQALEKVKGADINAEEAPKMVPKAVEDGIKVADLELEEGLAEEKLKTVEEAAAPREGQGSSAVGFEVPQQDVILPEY
Chain of CDK6/cyclin D3 (P30281 whole entry): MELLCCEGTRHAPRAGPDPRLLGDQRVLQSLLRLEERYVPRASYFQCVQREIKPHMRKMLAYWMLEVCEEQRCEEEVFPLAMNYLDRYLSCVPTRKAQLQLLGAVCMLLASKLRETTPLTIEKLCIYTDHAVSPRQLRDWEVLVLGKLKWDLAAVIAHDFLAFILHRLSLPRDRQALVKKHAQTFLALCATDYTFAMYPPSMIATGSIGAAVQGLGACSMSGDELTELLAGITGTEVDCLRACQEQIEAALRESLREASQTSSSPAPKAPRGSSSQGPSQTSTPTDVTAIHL
Chain of CDK6/cyclin D3 (Q00534 whole entry): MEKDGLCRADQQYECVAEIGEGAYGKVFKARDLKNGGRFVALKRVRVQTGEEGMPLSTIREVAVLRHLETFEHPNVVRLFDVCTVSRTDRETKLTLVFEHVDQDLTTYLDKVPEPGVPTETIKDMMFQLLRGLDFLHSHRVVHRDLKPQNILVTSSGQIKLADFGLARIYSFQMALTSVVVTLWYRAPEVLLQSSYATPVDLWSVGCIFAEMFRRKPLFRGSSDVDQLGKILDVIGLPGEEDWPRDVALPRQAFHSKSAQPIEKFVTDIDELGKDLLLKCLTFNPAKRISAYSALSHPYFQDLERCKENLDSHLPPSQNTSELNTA
Chain of Tyrosine-protein kinase ABL2 (P42684 whole entry): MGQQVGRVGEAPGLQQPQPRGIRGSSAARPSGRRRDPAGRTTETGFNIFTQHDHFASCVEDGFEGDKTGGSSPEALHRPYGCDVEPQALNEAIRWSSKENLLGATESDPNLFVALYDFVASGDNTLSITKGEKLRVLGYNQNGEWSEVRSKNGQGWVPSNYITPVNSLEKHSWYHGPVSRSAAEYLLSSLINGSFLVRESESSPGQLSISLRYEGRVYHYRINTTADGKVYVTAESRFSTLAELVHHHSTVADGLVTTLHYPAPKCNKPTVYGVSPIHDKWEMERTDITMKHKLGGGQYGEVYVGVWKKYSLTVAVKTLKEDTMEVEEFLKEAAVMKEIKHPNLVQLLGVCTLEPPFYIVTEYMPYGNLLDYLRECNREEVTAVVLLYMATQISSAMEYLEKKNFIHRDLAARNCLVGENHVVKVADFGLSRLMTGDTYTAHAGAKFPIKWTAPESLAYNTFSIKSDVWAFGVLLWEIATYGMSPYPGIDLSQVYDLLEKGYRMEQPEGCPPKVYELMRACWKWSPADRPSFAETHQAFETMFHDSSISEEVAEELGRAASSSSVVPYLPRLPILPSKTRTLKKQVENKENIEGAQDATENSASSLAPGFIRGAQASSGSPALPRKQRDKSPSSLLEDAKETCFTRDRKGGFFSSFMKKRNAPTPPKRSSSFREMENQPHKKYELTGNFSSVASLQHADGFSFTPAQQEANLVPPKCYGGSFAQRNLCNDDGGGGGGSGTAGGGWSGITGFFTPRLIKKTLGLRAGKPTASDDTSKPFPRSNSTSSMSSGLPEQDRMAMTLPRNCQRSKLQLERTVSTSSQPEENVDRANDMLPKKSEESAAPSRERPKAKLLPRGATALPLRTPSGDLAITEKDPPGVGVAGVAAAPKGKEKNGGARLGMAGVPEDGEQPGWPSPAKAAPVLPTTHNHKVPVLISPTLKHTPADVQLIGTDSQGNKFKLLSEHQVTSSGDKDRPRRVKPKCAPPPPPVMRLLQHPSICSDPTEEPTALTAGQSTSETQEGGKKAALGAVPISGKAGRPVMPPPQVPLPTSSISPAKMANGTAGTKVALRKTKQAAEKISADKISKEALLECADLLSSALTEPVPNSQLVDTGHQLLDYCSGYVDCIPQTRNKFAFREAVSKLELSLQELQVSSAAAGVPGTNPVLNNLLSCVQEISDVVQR

SMILES: COc1ccccc1-c1cc(Nc2cccc(NS(C)(=O)=O)c2)ncn1
- inhibition [1]: Active
- inhibition [2]: Active
- fold change (FC) [3]: 1.6
- IC50 [4]: 2.44 µM
- inhibition [5]: 50%
- Activity [6]: Active
- inhibition [7]: Active
- IC50 [8]: > 10 µM
- inhibition [9]: Active
- Kd [10]: 1.01 µM
- inhibition [11]: 50%
- Activity [12]: Active
- inhibition [13]: 50%
- Activity [14]: Active
- inhibition [15]: Active
- inhibition [16]: 50%
- fold change (FC) [17]: 1.6
- level, % of control at 10 µM [18]: 20%
- Activity [19]: Active
- inhibition [20]: Active
- inhibition [21]: inactive
- IC50 [22]: > 20 µM
- inhibition [23]: inactive
- inhibition [24]: Active
- Ratio IC50 [25]: > 227
- IC50 [26]: 3.64 µM

Reference: ChEMBL document CHEMBL5715950, “Characterization of molecular and cellular functions of the cyclin-dependent kinase CDK9 using a novel specific inhibitor” (Br J Pharmacol, 2014)
